# Assay outcomes as filed in PubChem BioAssay.
# Most compounds without a hit are left out; they make up all but 3% or so of the library.
# TAAR1 antagonist = human TAAR1 antagonism. CHO RD-HGA16 TAAR1, Fluo-8 calcium fluorescence, antagonist. Q96RJ0. AID 624466. inhibition, % at 3 µM. hit rate 1.5% among 360,000;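 active = inhibition above a per-plate cutoff, the mean inhibition of test compounds on that plate plus 3 SD, cut at about 49% in these data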;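 note: 0% = DMSO plus EC80 beta-PEA response and 100% = DMSO alone without agonist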
#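 Material: RD-HGA16 CHO cells with stable hTAAR1 and Gα16; Dosing: single nominal final test compound concentration of 3 µM; Schedule: seeding 17-24 h prior, 75-min 37 °C, 30-min RT dye loading; Detection: kinetic Fluo-8 calcium fluorescence measurement; Measure: % inhibition from peak post-agonist over basal fluorescence ratio; Benchmarks: vehicle and agonist controls.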
# CHRM4 antagonist = antagonists of human muscarinic M4 receptor (CHRM4); inhibition, % at 3 µM; AID 624125; CHO-hM4 cells, ACh EC80, Fluo-8 calcium fluorescence; P08173; hit rate 0.73% among 360,000;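 active = inhibition above its plate's cutoff, the mean inhibition of sample wells plus 3 SD, cut at about 27% in these data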;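 note: 0% = acetylcholine EC80 with DMSO and 100% = DMSO without agonist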
# Target sequence (P08173 whole entry, looked up): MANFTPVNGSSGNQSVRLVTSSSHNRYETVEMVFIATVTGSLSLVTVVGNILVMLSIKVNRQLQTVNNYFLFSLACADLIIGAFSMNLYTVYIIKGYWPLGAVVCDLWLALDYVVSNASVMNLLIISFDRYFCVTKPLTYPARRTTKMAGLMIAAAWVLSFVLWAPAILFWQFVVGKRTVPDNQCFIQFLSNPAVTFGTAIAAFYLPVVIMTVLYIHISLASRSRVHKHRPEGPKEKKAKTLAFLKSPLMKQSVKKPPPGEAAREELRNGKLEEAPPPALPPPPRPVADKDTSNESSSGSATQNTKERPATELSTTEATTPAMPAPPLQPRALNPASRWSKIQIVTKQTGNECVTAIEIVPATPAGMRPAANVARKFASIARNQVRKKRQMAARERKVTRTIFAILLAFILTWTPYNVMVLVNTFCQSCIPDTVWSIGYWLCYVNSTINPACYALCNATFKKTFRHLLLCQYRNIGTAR
# TAAR1 agonist = human TAAR1 agonism. hit rate 0.99% among 360,000. CHO RD-HGA16 TAAR1, Fluo-8 calcium fluorescence; vehicle wells 0%, saturating PEA agonist 100%. activation, % at 3 µM. AID 624467;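 active = activation above the mean activation of all test compounds in the run plus 3 SD, cut at about 38% in these data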
#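 Test system: RD-HGA16 (CHO) cells co-expressing Gα16 and hTAAR1 | Doses: Single dose, 3 µM | Schedule: 17-24 h seeding, 75 min 37 °C dye, 30 min RT | Evaluation: % activation from peak over basal fluorescence ratio, DMSO-to-PEA scaled | Technique: Kinetic Fluo-8 calcium fluorescence | Benchmarks: Low control DMSO, high control PEA (EC100)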
# M4 ag = agonists of human muscarinic M4 receptor (CHRM4); activation, % at 3 µM; P08173; hit rate 0.14% among 360,000; CHO-K1 hM4/Gqi5, Fluo-8 calcium fluorescence; vehicle 0%, full acetylcholine response 100%;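 active = activation above the run mean over all test wells plus 3 SD, cut at about 32% in these data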;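 note: peak over basal fluorescence ratio per well then scaled between controls; 0% = DMSO wells and 100% = acetylcholine at EC100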
# M4 PAM = CHRM4 positive allosteric modulation. P08173. CHO-K1 hM4/Gqi5, Fluo-8 calcium fluorescence, ACh EC20; 0% = ACh EC20, 100% = maximal ACh. activation, % at 3 µM. hit rate 0.4% among 360,000. AID 624126;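 active = activation above its plate's cutoff, the mean activation of sample wells plus 3 SD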
# TAAR1 nonsel count = counter-screen for TAAR1 antagonists: nonselective antagonists; shares compounds with TAAR1 antagonist; AID 651780; inhibition, % at 3 µM; counterscreen cell line, calcium fluorescence, antagonist mode; hit rate 77% among 2,400; in the data active = inhibition above about 22%;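 note: CHO-Ga16 host cells stimulated with ATP at an EC80 level; 0% = agonist EC80 plus vehicle and 100% = vehicle without agonist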
# TAAR1 ant conf = human TAAR1 antagonism, confirmed | inhibition, % at 3 µM | TAAR1-expressing cells, fluorescence antagonist read-out | hit rate 40% among 2,400 | shares compounds with TAAR1 antagonist; in the data active = inhibition above about 49%;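 note: CHO-Ga16 host cells challenged with agonist PEA near its EC80; 0% = agonist at EC80 plus vehicle and 100% = vehicle with no agonist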
# Ga16 nonsel ag = nonselective Ga16 agonist in TAAR1 antagonist counter-screen; shares compounds with TAAR1 antagonist; Ga16-expressing cells, calcium fluorescence, agonist counterscreen; activation, % at 3 µM; hit rate 18% among 2,400; in the data active = activation above about 12%;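 note: 0% = vehicle wells and 100% = saturating stimulus response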
# TAAR1 ag count = activates human TAAR1 in antagonist counter-screen. hit rate 2% among 2,400. activation, % at 3 µM. hTAAR1 cell line, fluorescence activation, agonist mode. shares compounds with TAAR1 antagonist; in the data active = activation above about 37%;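 note: CHO cells stably expressing TAAR1 with calcium dye readout; 0% = DMSO vehicle and 100% = full agonist response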
# * = called active by the depositor; x = not tested or not shown.
SMILES,TAAR1 antagonist,CHRM4 antagonist,TAAR1 agonist,M4 ag,M4 PAM,TAAR1 nonsel count,TAAR1 ant conf,Ga16 nonsel ag,TAAR1 ag count
CCN=C(NCC)SC1CC(=O)N(c2cccc(OCC)c2)C1=O (stereo unspecified),70.7*,32.6*,23.2,18.6,-8.9,26.3*,49.6*,10.6,11.8
CC(C)(C)c1cnnn1-c1ccc(NC(=O)c2ccc(Br)o2)cc1,57.5*,14.3,7.1,2.5,-8.8,12.1,15.9,2.4,-1.2
O=C(N/N=C/c1cccc(Oc2ccc([N+](=O)[O-])cc2[N+](=O)[O-])c1)c1cncc(Br)c1,55.1*,-6.6,21.2,1.1,3.4,51.1*,53.8*,16.1*,11.6
C[C@@H]1ON(C)[C@H]2C[C@H]3c4cc(Nc5ccccc5)ccc4CCN3C[C@@H]12,-29.2,x,0.1,x,x,x,x,x,x
CCCCn1c(O)c2n(c1=O)Cc1ccccc1N=C2c1ccc(C)cc1,-21.0,-20.8,0.6,0.6,7.2,x,x,x,x
COc1cc(NC(=O)N2CCNC2=O)cc(C(=O)Nc2cccc(C(F)(F)F)c2)c1,51.2*,2.8,19.7,5.3,12.3,18.8,23.9,8.2,6.2
O=C(NCc1ccccc1Cl)c1[nH]c(C(F)(F)F)nc1-c1ccccc1,3.9,-1.7,8.2,11.6,-3.4,x,x,x,x
CCCCCN(C(=O)Cc1c(C)n(CCCCC)c2ccccc12)c1ccc(Oc2cccnc2)c(C)c1,0.4,x,-0.3,x,x,x,x,x,x
C[C@]12Cc3ccccc3C1CC1=N[C@@H](c3ccc(C(F)(F)F)cc3)O[C@@]13C[C@@H]2C(=O)N3Cc1ccncc1 (stereo partly specified),41.1,x,5.5,x,x,x,x,x,x
CCOc1ccc2[nH]c(=O)c(CN(Cc3nnnn3Cc3ccco3)C3CCCCC3)cc2c1,54.3*,1.2,26.1,1.8,-0.2,28.1*,58.2*,8.2,13.6
Clc1cccc(-c2cc3nc4c(c(N5CCOCC5)n3n2)CCCC4)c1,20.9,1.4,-0.2,3.0,-3.7,x,x,x,x
O=C(C(=O)N1CCC(CNS(=O)(=O)c2ccc(OC(F)(F)F)cc2)CC1)c1cc2ccccc2o1,6.1,x,-0.8,x,x,x,x,x,x
O=C1NC[C@H](CCCCN2C[C@H](Cc3ccc(O)cc3)N(CC3CCCCC3)C(=O)C2=O)N(CC2CCCCC2)C1=O,1.6,-8.7,-0.2,1.0,6.1,x,x,x,x
Cc1cccc(NC(=O)c2cc(-c3ccccn3)nc3ccccc23)c1C,70.3*,12.6,7.7,21.6,-20.1,33.9*,56.0*,10.6,8.3
Cc1[nH]c2ccccc2c1CC(=O)Nc1ccc(Nc2cccnc2)c(-c2ccc(-c3ccccc3)cc2F)c1,7.0,x,0.6,x,x,x,x,x,x
O=C(Nc1ccc(OCc2ccccc2)cc1)c1ccccc1,-2.7,1.8,1.0,0.7,-1.8,x,x,x,x
Cc1ccc(OCCn2cnc3cc([N+](=O)[O-])ccc3c2=O)cc1,78.2*,-5.2,11.2,8.3,-3.1,31.2*,51.4*,9.3,6.7
COc1ccc(CCN2CC(C(=O)O)CC2=O)cc1 (stereo unspecified),7.6,-2.9,1.2,0.8,6.9,x,x,x,x
Cc1ccc(S(=O)(=O)N2C[C@]3(O)C[C@@H]4C(=O)N(c5ccccc5)C(=O)[C@@H]4C[C@]3(OC(=O)NCC3CCCCC3)C2)cc1,-23.5,-0.8,0.4,0.5,-1.3,x,x,x,x
COc1ccc(CN(Cc2ccccn2)C(=O)CN2C(=O)C(C)Oc3ccccc32)cc1 (stereo unspecified),51.8*,-1.4,14.9,21.2,-3.6,28.9*,49.2*,10.7,11.6
C/C(=N\NC(=O)c1cc2ccccc2cc1O)c1cc2ccccc2o1,60.0*,2.7,18.9,1.4,6.9,62.0*,88.1*,37.0*,34.2
O=C1NC[C@@H](CCCCN2C[C@H](Cc3ccccc3)N(Cc3ccccc3)C(=O)C2=O)N(CC2CCCCC2)C1=O,-20.2,1.4,0.4,0.4,4.3,x,x,x,x
CC(C)(Oc1ccc(Cl)cc1)C(=O)NCC(c1cccs1)N1CCOCC1 (stereo unspecified),58.2*,-1.0,9.1,12.5,-8.3,17.1,23.3,5.1,1.1
CCOC(=O)c1ccc(-c2ccc(/C=N/NC(=O)CN(c3ccccc3Br)S(C)(=O)=O)o2)cc1,56.8*,-10.5,4.5,1.5,5.0,28.9*,33.2,8.0,12.1
O=C(Nc1ccc(NC(=S)NC(=O)c2ccccc2F)cc1)c1cccs1,51.7*,-11.3,11.1,11.0,-9.7,19.8,28.3,9.3,10.5
SMILES,TAAR1 antagonist,CHRM4 antagonist,TAAR1 agonist,M4 ag,M4 PAM,TAAR1 nonsel count,TAAR1 ant conf,Ga16 nonsel ag,TAAR1 ag count
O=C(CSc1ccc([N+](=O)[O-])cc1)NCC1CCCCC1,104.7*,4.8,15.8,0.1,-6.6,8.9,11.2,2.3,2.4
CN1/C(=C\C(=O)COC(=O)Cn2nnc(-c3ccccc3)n2)C(C)(C)c2ccccc21,51.6*,17.8,9.2,7.0,-11.8,44.0*,39.4,7.0,-0.1
Cc1ccc(S(=O)(=O)NC(=O)ON=Cc2ccc3c(c2)OCO3)cc1,-6.9,x,0.7,x,x,x,x,x,x
CC1=NN(c2ccccc2)C(=O)/C1=C/N(C)C,8.7,5.4,1.9,0.1,-2.9,x,x,x,x
Cc1cccc(C(=O)OC(C)C(=O)Nc2ccc(S(=O)(=O)N3CCCC3)cc2)c1O (stereo unspecified),68.2*,13.3,14.9,18.6,-18.7,35.7*,55.0*,11.7*,17.8
CN(C)c1ccc(C(=O)c2ccccc2C(=O)O)c(O)c1,7.1,-4.1,2.1,1.1,-0.8,x,x,x,x
COc1cccc(NC(=O)c2cc(-c3ccccn3)nc3ccccc23)c1,56.3*,-8.4,18.0,6.1,4.3,27.9*,42.4,6.7,3.6
CCOC(=O)C1=CCC(c2ccc(N(CC)CC)cc2)N(S(=O)(=O)c2ccc(C)cc2)C1c1ccc([N+](=O)[O-])cc1 (stereo unspecified),-15.7,-6.7,0.5,1.7,2.1,x,x,x,x
O=C(Nc1ccc(-c2nc3ccccc3[nH]2)cc1)c1ccccc1NS(=O)(=O)c1ccc(F)cc1,78.5*,4.8,8.9,7.9,-3.4,41.6*,46.4,6.4,-1.4
O=C(Nc1ccc(F)cc1)C(CCc1ccccc1)N1CCN(Cc2c(F)cccc2Cl)CC1 (stereo unspecified),17.6,-4.6,2.2,1.3,-10.0,x,x,x,x
CCOC(=O)c1[nH]ncc1CN1CCCC(C(=O)c2ccc(SC)cc2)C1 (stereo unspecified),9.1,-4.6,1.0,1.3,1.4,x,x,x,x
